Assay results from ChEMBL document CHEMBL1146274, “Serendipitous discovery of novel imidazolopyrazole scaffold as selective androgen receptor modulators” (2007).

Legend:
Rattus norvegicus [1] = assay: Androgenic activity in castrated immature Sprague-Dawley rat assessed as ventral prostate weight stimulation at 2 mg/day, po by Hersherberger assay; format: functional, Prostate gland
Outline: (§1)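 Castrated immature male rats were given oral doses once daily for 5 days in 20% cyclodextrin vehicle, n = 3 per group. Ventral prostate weight was normalized to the vehicle control. Percent stimulation was scaled with the vehicle group set to 0% and the testosterone-alone group set to 100%.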

Rattus norvegicus [2] = species: Rattus norvegicus; assay: Inhibition of testosterone-enhanced ventral prostate weight in castrated immature Sprague-Dawley rat; format: functional, Prostate gland; parameters: concentration or dose not given beside the values
Outline: (§2)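 This was an antagonist mode in castrated immature male rats. Animals were dosed orally once daily for 5 days at 2 mg/day in 20% cyclodextrin, together with testosterone propionate 0.1 mg/day (about 1.3 mg/kg) subcutaneously in sesame oil, n = 3 per group. Percent inhibition of prostate weight was scaled with the vehicle group set to 100% and the testosterone-alone group set to 0%.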

Rattus norvegicus [3] = assay: Anabolic activity assessed as stimulation of levator ani muscle weight in castrated immature Sprague-Dawley rat at 2 mg/day, po by Hersherberger assay
Rattus norvegicus [4] = assay: Inhibition of ventral prostate weight in castrated immature Sprague-Dawley rat at 2 mg/day, po; format: functional, Prostate gland; parameters: scale not given: the % may be the effect or the level left; outline: as §2
Rattus norvegicus [5] = species: Rattus norvegicus; assay: Androgenic activity in castrated immature Sprague-Dawley rat assessed as ventral prostate weight stimulation at 3 mg/ day by Hersherberger assay; format: functional, Prostate gland; outline: as §1
Rattus norvegicus [6] = assay: Anabolic activity assessed as stimulation of levator ani muscle weight in sc dosed castrated immature Sprague-Dawley rat by Hersherberger assay; format: functional; conditions: in the assay text read “po dosed” for “sc dosed”
Outline: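 Castrated immature male rats received testosterone propionate by subcutaneous injection at the nape of the neck, 5 mg/kg in sesame oil. Levator ani weight was measured as percent stimulation, with the vehicle control set to 0% and the testosterone-alone group set to 100%.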

Rattus norvegicus [7] = assay: Androgenic activity in castrated immature Sprague-Dawley rat assessed as ventral prostate weight stimulation at 5 mg/day, sc by Hersherberger assay; format: functional, Prostate gland
Outline: (§3)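 Castrated immature male rats; agent given subcutaneously by injection at the nape of the neck in sesame oil. Compounds in the same table were dosed once daily for 5 days with N = 3/group. Tissue weight is expressed as percent stimulation, with the vehicle-treated control set to 0% and the testosterone-alone control set to 100%.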

Rattus norvegicus [8] = assay: Anabolic activity assessed as stimulation of levator ani muscle weight in castrated immature Sprague-Dawley rat at 5 mg/day, sc by Hersherberger assay; format: functional; outline: as §3

Row | SMILES | Activity (Rattus norvegicus [1]) | Inhibition (Rattus norvegicus [2]) | Activity (Rattus norvegicus [3]) | Activity (Rattus norvegicus [4]) | Activity (Rattus norvegicus [5]) | ED50 (Rattus norvegicus [6]) | Activity (Rattus norvegicus [7]) | Activity (Rattus norvegicus [8])
1 | CC12CC(c3c(F)c(F)c(F)c(F)c3F)=NN1C(N)=N/C2=N\c1ccc(C#N)c(C(F)(F)F)c1 (centres undefined) | <10% | <10% | 21% |  |  |  |  | 
2 | CC1(/C(=N/c2ccc(C#N)c(C(F)(F)F)c2)NO)CC(C(F)(F)F)=NN1 (centres undefined) | <10% | <10% | <10% |  |  |  |  | 
3 | CON/C(=N\c1ccc(C#N)c(C(F)(F)F)c1)C1(C)CC(C(F)(F)F)=NN1 (centres undefined) | 14% | <10% | 23% |  |  |  |  | 
4 | CC12CC=NN1C(N)=N/C2=N\c1ccc(C#N)c(C(F)(F)F)c1 (centres undefined) | <10% | <10% | <10% |  |  |  |  | 
5 | CC12CC(C(F)(F)F)=NN1C(N)=N/C2=N\c1ccc([N+](=O)[O-])c(C(F)(F)F)c1 (centres undefined) | <10% | <10% | <10% |  |  |  |  | 
6 | CC1(/C(=N/c2ccc(C#N)c(C(F)(F)F)c2)N2CCCC2)CC(C(F)(F)F)=NN1 (centres undefined) | <10% | <10% | <10% |  |  |  |  | 
7 | CC12CC(C(F)(F)F)=NN1C(=N)O/C2=N\c1ccc(C#N)c(C(F)(F)F)c1 (centres undefined) | 55% |  | 29% |  |  |  |  | 
8 | CN/C(=N\c1ccc(C#N)c(C(F)(F)F)c1)C1(C)CC(C(F)(F)F)=NN1 (centres undefined) |  | 15% | 17% | 15% |  |  |  | 
9 | CCOC(=O)C1=NN2C(N)=N/C(=N\c3ccc(C#N)c(C(F)(F)F)c3)C2(C)C1 (centres undefined) | <10% | <10% | <10% |  |  |  |  | 
10 | CCN/C(=N\c1ccc(C#N)c(C(F)(F)F)c1)C1(C)CC(C(F)(F)F)=NN1 (centres undefined) | <10% | 18% | 50% |  |  |  |  | 
11 | CC12CC(C(F)(F)F)=NN1C(N)=N/C2=N\c1ccc(Br)c(C(F)(F)F)c1 (centres undefined) | <10% | <10% | <10% |  |  |  |  | 
12 | CC12CC(C(F)(F)F)=NN1C(N)=N/C2=N\c1ccc(Cl)c(Cl)c1 (centres undefined) | <10% | 31% | <10% |  |  |  |  | 
13 | C[C@](O)(CS(=O)(=O)c1ccc(F)cc1)C(=O)Nc1ccc(C#N)c(C(F)(F)F)c1 [(R)-BICALUTAMIDE] |  | 70% |  |  |  |  |  | 
14 | CC1(/C(=N/c2ccc(C#N)c(C(F)(F)F)c2)NS(C)(=O)=O)CC(C(F)(F)F)=NN1 (centres undefined) | <10% | <10% | <10% |  |  |  |  | 
15 | CC12CC(C(F)(F)F)=NN1C(NC(=O)C(F)(F)F)=N/C2=N\c1ccc(C#N)c(C(F)(F)F)c1 (centres undefined) | 55% | 31% | 61% |  |  |  |  | 
16 | C[C@@]12CC(C(F)(F)F)=NN1C(N)=N/C2=N\c1ccc(C#N)c(C(F)(F)F)c1 |  | <10% | 72% |  | 29% | 0.85 mg/day |  | 
17 | CCC(=O)O[C@H]1CC[C@H]2[C@@H]3CCC4=CC(=O)CC[C@]4(C)[C@H]3CC[C@]12C [TESTOSTERONE PROPIONATE] |  |  |  |  |  |  | 100% | 100%
18 | CCC12CC(C(F)(F)F)=NN1C(N)=N/C2=N\c1ccc(C#N)c(C(F)(F)F)c1 (centres undefined) | <10% | <10% | 16% |  |  |  |  | 
19 | CC1(/C(N)=N/c2ccc(C#N)c(C(F)(F)F)c2)CC(C(F)(F)F)=NN1 (centres undefined) | 39% | 20% | 76% |  |  |  |  | 
20 | C[C@]12CC(C(F)(F)F)=NN1C(N)=N/C2=N\c1ccc(C#N)c(C(F)(F)F)c1 |  | 30% | 91% |  | 36% | 0.07 mg/day |  | 
21 | CCN(CC)/C(=N\c1ccc(C#N)c(C(F)(F)F)c1)C1(C)CC(C(F)(F)F)=NN1 (centres undefined) | 22% | <10% | 32% |  |  |  |  | 
22 | CCc1c(/N=C2\N=C(N)N3N=C(C(F)(F)F)CC23C)ccc(C#N)c1C(F)(F)F (centres undefined) | <10% | <10% | 19% |  |  |  |  | 
